Data from ChEMBL document CHEMBL3044632, “Synthesis, crystal structure, and biological activity of 4-methyl-1,2,3-thiadiazole-containing 1,2,4-triazolo[3,4-b][1,3,4]thiadiazoles” (J Agric Food Chem, 2010).
In brackets after ≈: the same amount, converted by molar mass. Activity calls are given as the source filed them. No cut-off for these calls is given here.

What was measured:
[1] = test system: Tobacco mosaic virus; test: Antiviral activity against Tobacco mosaic virus (TMV) infected leaves assessed as viral inhibition at 100 ug/mL at 25 degC for 72 hr; format: functional
Summary of the method: (§1)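 Systemic acquired resistance induction was assayed in a tobacco–TMV system. The antivirus inhibition ratio was calculated from the average number of viral lesions on inoculated leaves, relative to the corresponding control.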

[2] = test system: Nicotiana tabacum; test: Induction of systemic acquired resistance in Nicotiana tabacum (tobacco) mosaic virus infected Nicotiana tabacum (tobacco) plant at 100 ug/mL at 25 degC for 72 hr; format: functional
Summary of the method: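 Tobacco–TMV system used to assess induced resistance. The antiviral inhibition ratio was calculated from the mean number of viral lesions on inoculated leaves, relative to the matching control.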

[3] = test system: Macrophoma; test: Fungicide activity against Macrophoma kuwatsukai assessed as growth inhibition at 24 to 26 degC measured after 2 days; format: functional, organism-based; conditions: 48 h
[4] = test system: Colletotrichum lagenaria; test: Fungicide activity against Colletotrichum lagenaria assessed as growth inhibition at 50 ug/mL at 24 to 26 degC measured after 2 days; format: functional; conditions: 48 h, read-out: GI
[5] = test system: Fusarium oxysporum f. sp. cucumerinum; test: Fungicide activity against Fusarium oxysporum f. cucumerinum assessed as growth inhibition at 24 to 26 degC measured after 2 days; format: functional, organism-based; conditions: 48 h
[6] = test system: Botryosphaeria berengeriana; test: Fungicide activity against Botryosphaeria berengeriana assessed as growth inhibition at 50 ug/mL at 24 to 26 degC measured after 2 days; format: functional; conditions: 48 h, read-out: GI
[7] = test system: Thanatephorus cucumeris; test: Fungicide activity against Thanatephorus cucumeris assessed as growth inhibition at 50 ug/mL at 24 to 26 degC measured after 2 days; format: functional; conditions: 48 h, read-out: GI
[8] = test system: Fusarium oxysporum; test: Fungicide activity against Fusarium oxysporum assessed as growth inhibition at 50 ug/mL at 24 to 26 degC measured after 2 days; format: functional; conditions: 48 h, read-out: GI
[9] = test system: Mycosphaerella arachidis; test: Fungicide activity against Mycosphaerella arachidis assessed as growth inhibition at 50 ug/mL at 24 to 26 degC measured after 2 days; format: functional; conditions: 48 h, read-out: GI
[10] = test system: Nicotiana tabacum; test: Phytotoxicity against Nicotiana tabacum (tobacco) plant at 50 to 500 ug/mL; format: organism-based; conditions: in vivo
[11] = test system: Tobacco mosaic virus; test: Antiviral activity against Tobacco mosaic virus (TMV) infected leaves assessed as viral inhibition at 500 ug/mL at 25 degC for 72 hr; format: functional; summary of the method: as §1
[12] = test system: Phytophthora infestans; test: Fungicide activity against Phytophthora infestans assessed as growth inhibition at 24 to 26 degC measured after 2 days; format: functional, organism-based; conditions: 48 h
[13] = test system: Alternaria solani; test: Fungicide activity against Alternaria solani assessed as growth inhibition at 24 to 26 degC measured after 2 days; format: functional, organism-based; conditions: 48 h
[14] = test system: Thanatephorus cucumeris; test: Fungicide activity against Thanatephorus cucumeris assessed as growth inhibition at 24 to 26 degC measured after 2 days; format: functional, organism-based; conditions: 48 h
[15] = test system: Rhizoctonia solani; test: Fungicide activity against Rhizoctonia solani Kuhn assessed as growth inhibition at 50 ug/mL at 24 to 26 degC measured after 2 days; format: functional; conditions: 48 h, read-out: GI
[16] = test system: Alternaria solani; test: Fungicide activity against Alternaria solani assessed as growth inhibition at 50 ug/mL at 24 to 26 degC measured after 2 days; format: functional; conditions: 48 h, read-out: GI
[17] = test system: Cercospora beticola; test: Fungicide activity against Cercospora beticola assessed as growth inhibition at 50 ug/mL at 24 to 26 degC measured after 2 days; format: functional; conditions: 48 h, read-out: GI
[18] = test system: Rhizoctonia solani; test: Fungicide activity against Rhizoctonia solani assessed as growth inhibition at 24 to 26 degC measured after 2 days; format: functional, organism-based; conditions: 48 h
[19] = test system: Phytophthora infestans; test: Fungicide activity against Phytophthora infestans assessed as growth inhibition at 50 ug/mL at 24 to 26 degC measured after 2 days; format: functional; conditions: 48 h, read-out: GI
[20] = test system: Puccinia triticina; test: Fungicide activity against Puccinia triticina assessed as growth inhibition at 50 ug/mL at 24 to 26 degC measured after 2 days; format: functional; conditions: 48 h, read-out: GI
[21] = test system: Tobacco mosaic virus; test: Antiviral activity against Tobacco mosaic virus (TMV) infected leaves assessed as viral inhibition at 50 ug/mL at 25 degC for 72 hr; format: functional; summary of the method: as §1

| SMILES | inhibition at 100 µg/mL [1] | Activity [2] | inhibition of growth at 50 µg/mL [4] | inhibition of growth at 50 µg/mL [6] | inhibition of growth at 50 µg/mL [7] | inhibition of growth at 50 µg/mL [8] | inhibition of growth at 50 µg/mL [9] | Activity [10] | inhibition at 500 µg/mL [11] | inhibition of growth at 50 µg/mL [15] | inhibition of growth at 50 µg/mL [16] | inhibition of growth at 50 µg/mL [17] | inhibition of growth at 50 µg/mL [19] | inhibition of growth at 50 µg/mL [20] | inhibition at 50 µg/mL [21] | further results |
| --- | --- | --- | --- | --- | --- | --- | --- | --- | --- | --- | --- | --- | --- | --- | --- | --- |
| Cc1ccc(NC(=O)c2snnc2C)cc1Cl [TIADINIL] | 36.6% | 48.92% | – | – | – | – | – | – | – | – | – | – | – | – | – | – |
| Cc1nnsc1C1=NNC2SC(C(Cl)(Cl)Cl)=NN12 (configuration not stated) | 33.3% | – | 64.7% | 83.9% | 84.8% | 75% | 63.6% | Toxic | 27.8% | 83.3% | 66.7% | 71.4% | 70.7% | 78.9% | – | EC50 [3]: 6.4 µg/mL (≈ 18.6 µM); EC50 [5]: 11.2 µg/mL (≈ 32.6 µM); EC50 [12]: 12.5 µg/mL (≈ 36.4 µM); EC50 [13]: 14.6 µg/mL (≈ 42.5 µM); EC50 [14]: 2.5 µg/mL (≈ 7.27 µM); EC50 [18]: 4.1 µg/mL (≈ 11.9 µM) |
| Cc1nnsc1C1=NNC2SC(c3cccc([N+](=O)[O-])c3)=NN12 (configuration not stated) | 44.4% | – | 0% | 12.8% | 25% | 47.2% | 7.7% | Toxic | 44.4% | 11.1% | 9.5% | 0% | 54.8% | 10% | – | – |
| NC(=O)c1ncn([C@@H]2O[C@H](CO)[C@@H](O)[C@H]2O)n1 [RIBAVIRIN] | 21.6% | inactive | – | – | – | – | – | – | 37.9% | – | – | – | – | – | 16.7% | – |
| CCc1cc(C2=NN3C(c4snnc4C)=NNC3S2)nn1C (configuration not stated) | – | – | 0% | 12.8% | 30.4% | 47.2% | 7.7% | Toxic | – | 19.4% | 9.5% | 0% | 4.8% | 10% | 34.8% | – |
| Cc1nnsc1C1=NNC2SC(c3ccc(OC(F)(F)F)cc3)=NN12 (configuration not stated) | – | – | 18.2% | 17.9% | 30.4% | 44.4% | 15.4% | Toxic | – | 11.1% | 9.5% | 0% | 4.8% | 70% | 10.2% | – |
